TAAR1 ag = agonists of human TAAR1. activation, % at 3 µM. AID 624467. hit rate 0.99% among 360,000. CHO RD-HGA16 TAAR1, Fluo-8 calcium fluorescence; vehicle wells 0%, saturating PEA agonist 100%. Q96RJ0;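 active means activation above the mean activation of all test compounds in the run plus 3 SD, cut at about 38% in these data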
Target sequence (Q96RJ0 whole entry, looked up): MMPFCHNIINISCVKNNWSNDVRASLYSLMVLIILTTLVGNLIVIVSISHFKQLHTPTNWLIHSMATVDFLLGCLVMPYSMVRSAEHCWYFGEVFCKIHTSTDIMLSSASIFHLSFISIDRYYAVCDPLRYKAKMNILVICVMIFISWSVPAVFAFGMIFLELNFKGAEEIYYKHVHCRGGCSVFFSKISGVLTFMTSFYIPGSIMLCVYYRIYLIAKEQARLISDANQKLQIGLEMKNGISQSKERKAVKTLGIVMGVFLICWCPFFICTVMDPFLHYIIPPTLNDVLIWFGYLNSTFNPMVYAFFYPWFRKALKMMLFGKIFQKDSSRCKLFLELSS
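Benchmarks: low control DMSO, high control PEA (EC100); System: CHO RD-HGA16 cells carrying human TAAR1 plus Gα16; Detection: Fluo-8 fluorescence, 5 s baseline then 140 s kinetic read; Schedule: 17-24 h plating, Fluo-8 75 min 37 °C, 30 min RT; Read-out basis: % activation from peak over basal fluorescence ratio, DMSO-to-PEA scaled.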
TAAR1 antagonist = antagonists of human TAAR1; CHO RD-HGA16 TAAR1, Fluo-8 calcium fluorescence, antagonist; AID 624466; inhibition, % at 3 µM; hit rate 1.5% among 360,000;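 active means inhibition above a per-plate cutoff, the mean inhibition of test compounds on that plate plus 3 SD, cut at about 49% in these data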;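 further: 0% = DMSO plus EC80 beta-PEA response and 100% = DMSO alone without agonist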
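Test system: hTAAR1-expressing CHO RD-HGA16 cells, Gα16-coupled; Probe or stimulus: EC80 β-phenethylamine stimulus; Compound dosing: single nominal final test compound concentration of 3 µM; Timing: 140 s kinetic read after compound, 140 s after agonist; Signal: Fluo-8 calcium-sensitive fluorescence; Measure: % inhibition of agonist calcium response; Controls: DMSO and EC80 PEA controls.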
OX1R antag-1 = antagonists of human orexin 1 receptor (OX1R). inhibition, % at 6.6 µM. O43613. OX1R-expressing cells, FRET antagonist read-out. hit rate 1.8% among 330,000; in the data active means inhibition mostly above about 38%, no sharp cut-off; inactive means mostly below about 40%;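 further: 0% = agonist challenge alone and 100% = reference antagonist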
Target sequence (O43613 whole entry, looked up): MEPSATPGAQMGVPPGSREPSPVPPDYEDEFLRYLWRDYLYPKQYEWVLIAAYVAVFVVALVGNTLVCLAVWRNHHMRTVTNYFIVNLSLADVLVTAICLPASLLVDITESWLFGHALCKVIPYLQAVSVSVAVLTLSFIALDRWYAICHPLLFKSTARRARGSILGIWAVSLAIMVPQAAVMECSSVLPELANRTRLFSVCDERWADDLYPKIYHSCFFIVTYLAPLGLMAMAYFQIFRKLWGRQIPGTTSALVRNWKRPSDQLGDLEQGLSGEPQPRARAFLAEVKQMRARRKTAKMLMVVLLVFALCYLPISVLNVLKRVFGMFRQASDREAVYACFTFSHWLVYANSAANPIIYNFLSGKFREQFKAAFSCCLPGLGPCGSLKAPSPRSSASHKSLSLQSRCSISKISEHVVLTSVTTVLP
OX1R antag-2 = antagonists of human orexin 1 receptor; O43613; inhibition, % at 5 µM; CHO/OX1R cells, Fluo-8 calcium fluorescence, orexin A; hit rate 0.43% among 330,000; AID 434989;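 active means inhibition above its plate's threshold, mean inhibition of all tested compounds on the plate plus 3 SD, cut at about 37% in these data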;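 further: 0% = orexin A challenge wells and 100% = SB-334867-A antagonist wells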
CHO parental Ca = counter-screen for OX1R antagonists: effect in parental CHO cells | parental CHO-K1, ATP-induced calcium, Fluo-8 fluorescence | inhibition, % at 5.6 µM | hit rate 0.63% among 330,000;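 active means inhibition above that plate's mean sample inhibition plus 3 SD, cut at about 26% in these data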;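 further: 0% = ATP-challenged DMSO wells and 100% = DMSO wells without ATP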
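Test system: untransfected parental CHO cell line; also added: ATP stimulus; dosing: 5.6 µM, single dose; signal: calcium-sensitive Fluo-8 fluorescence; measure: percent inhibition of ATP-evoked calcium rise, normalized to controls; benchmarks: low control ATP plus DMSO, high control DMSO only; replication: one well per compound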
OX1R HTRF confirm = OX1R (human) antagonism, HTRF confirmed; inhibition, % at 6.6 µM; shares compounds with OX1R antag-1; hit rate 49% among 1,800; OX1R-expressing cells, HTRF antagonist assay; in the data active means inhibition above about 55%;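 further: CHO cells expressing OX1R stimulated with orexin A at about EC80; 0% = agonist challenge alone and 100% = reference antagonist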
CHO-K1 HTRF = counter-screen for OX1R antagonists: effect in parental CHO-K1 cells; shares compounds with OX1R antag-1; HTRF counterscreen; inhibition, % at 6.6 µM; hit rate 48% among 1,800; in the data active means inhibition above about 17%;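 further: 0% = agonist challenge with vehicle and 100% = vehicle alone without agonist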
* marks the source's active call; other numbers are inactive results; · = no result shown. The list is not random: actives were taken first. Their share in the collection is about 4%.

SMILES | TAAR1 ag | TAAR1 antagonist | OX1R antag-1 | OX1R antag-2 | CHO parental Ca | OX1R HTRF confirm | CHO-K1 HTRF
COc1ccc(CCNC(=O)CO/N=C/c2cc3c(cc2Br)OCO3)cc1OC | -0.8 | 6.7 | 25.6 | -26.6 | -24.5 | · | ·
Nc1ccc2nc(CCc3ccccc3)[nH]c2c1 | 1.4 | -3.7 | 21.2 | -8.5 | -12.4 | · | ·
O=C(Nc1cc(S(=O)(=O)N2CCCCC2)ccc1O)c1ccccc1NS(=O)(=O)c1ccc(F)c(F)c1 | 11.8 | 4.4 | 82.9* | 12.1 | -17.4 | 41.8 | 2.4
Nc1ccc(C(=O)N/N=C2\CCCc3c2[nH]c2ccccc32)cc1 | 22.9 | -7.7 | 15.1 | -21.8 | -2.5 | · | ·
OCC(Cc1ccccc1)Nc1c2ccccc2nc2ccccc12 (stereo not drawn) | 1.5 | 1.2 | 87.9* | 21.9 | -20.4 | 72.4* | 17.4*
CC(C)(C)c1ccc(C#C[C@@H]2C=C[C@H]3OC(=O)CC/C=C/CCC(=O)OC[C@H]3O2)cc1 | -0.4 | -5.4 | · | · | · | · | ·
COc1ccc(CCNC(=O)CCC(=O)N2CCOc3ccc(C)cc32)cc1OC | 0.3 | -7.1 | 4.9 | -16.2 | -7.7 | · | ·
CCOC(=O)c1sc(NC(=O)Nc2ccccc2Cl)cc1C | 5.9 | 21.6 | 78.2* | 0.3 | -6.4 | 52.8 | 8.1
O=C(CCS(=O)(=O)c1cccc2nsnc12)NCc1ccccc1 | 0.3 | -11.6 | 119.7* | -26.1 | -16.8 | 40.2 | 38.6*
OCCCCCN=c1cc(-c2ccccc2)oc2ccc(Cl)cc12 | 1.0 | -2.6 | 81.6* | -26.8 | -23.0 | 53.8 | 53.6*
O=C(O)c1cccc2c1C(=O)c1cccc3snc-2c13 | 1.1 | -15.3 | 88.1* | -5.3 | -11.1 | 54.8* | 78.3*
Nc1c([N+](=O)[O-])cc(-c2cnc[nH]2)cc1[N+](=O)[O-] | 1.6 | -0.5 | 102.3* | 3.1 | 7.0 | 60.9* | 102.0*
COc1ccc(-c2csc(C(O)c3ccc(OC)cc3)n2)cc1 (stereo not drawn) | 27.0 | 29.1 | · | · | · | · | ·
CCCC(=O)OCCNc1cc(SCCC(=O)OC)c2nonc2c1[N+](=O)[O-] | 0.1 | -26.2 | 120.5* | -10.2 | -20.4 | 64.3* | 78.6*
CSc1ncccc1C(=O)OCC(=O)N(C)c1c(N)n(Cc2ccccc2)c(=O)[nH]c1=O | 0.8 | -19.1 | 10.9 | -26.4 | -11.8 | · | ·
O=C(NCC1CCN(C(=O)c2ccc([N+](=O)[O-])cc2)CC1)c1ccc([N+](=O)[O-])cc1 | 4.0 | -14.1 | 86.1* | -24.1 | -4.5 | 42.2 | 35.9*
Cc1ccc(C(=O)Oc2cccc(NC(=O)c3cccs3)c2)cc1S(=O)(=O)N1CCOCC1 | 11.2 | 57.1* | 79.1* | 20.7 | 15.7 | 32.4 | 10.2
O=S(=O)(N1CCCCC1)N1CCN(CC(O)COc2ccc3cc(Br)ccc3c2)CC1 (stereo not drawn) | 4.8 | 3.8 | 12.2 | -6.3 | -10.3 | · | ·
COc1cccc(-c2nc(CS(=O)(=O)CC(=O)Nc3ccccc3Br)c(C)o2)c1 | 2.9 | -4.8 | 37.6 | -1.7 | -15.1 | · | ·
COc1ccccc1C(=O)NCCCCNC(=O)c1ccccc1OC | 1.9 | -16.8 | 79.3* | 14.0 | -9.8 | 59.1* | 0.7
Cn1cc(SCC(=O)NCCc2ccccc2)c2ccccc21 | -0.8 | -10.3 | 9.6 | -17.6 | -17.0 | · | ·
COc1ccc(-c2cc(C(=O)Nc3ccccc3O)c3ccccc3n2)cc1OC | 13.6 | 34.2 | 7.2 | -9.0 | -22.1 | · | ·
COc1ccc([C@@H]2CC=C(C(=O)O)[C@H](c3cccc(Cl)c3)N2S(=O)(=O)c2ccccc2C)cc1 | -0.5 | 5.5 | 88.4* | 14.4 | -18.7 | 91.4* | -0.5
O=C(CSCCN1C(=O)c2ccccc2C1=O)Nc1ccc2ccccc2c1 | 8.4 | 35.5 | 80.6* | -2.8 | -21.9 | 50.5 | -1.8
O=[N+]([O-])c1ccc2c(c1)nc1n2CCN(CC2CCCO2)C1 (stereo not drawn) | 2.9 | -34.0 | 81.0* | -13.6 | -8.2 | 43.1 | 27.0*
SMILES | TAAR1 ag | TAAR1 antagonist | OX1R antag-1 | OX1R antag-2 | CHO parental Ca | OX1R HTRF confirm | CHO-K1 HTRF
Cc1cc(Cn2ccnc2)c(C)cc1Cn1ccnc1 | 11.5 | 4.5 | 0.1 | -11.6 | 12.8 | · | ·
COCCn1c(=N)c(C(=O)NCc2ccco2)cc2c(=O)n3ccccc3nc21 | 6.0 | 4.8 | 166.6* | -35.4 | -15.5 | 53.9 | 71.6*
COc1ccccc1C(=O)Oc1ccc2c(c1)O/C(=C\c1ccncc1)C2=O | 12.9 | 46.6 | 77.8* | -9.1 | -6.3 | 19.3 | -6.1
Cc1cc(N2CCN(CC(C)(C)O)C[C@H]2C)ccc1N1CCN(CC(C)(C)O)[C@@H](C)C1 | 1.0 | -10.9 | · | · | · | · | ·
CCOc1ccccc1OCCC(=O)OCC(=O)c1ccc[nH]1 | 2.5 | 5.7 | 19.5 | -8.5 | -13.2 | · | ·
CCCCNC(=O)C1c2ccccc2OCC(=O)N1C1CC1 (stereo not drawn) | 0.8 | 2.6 | · | · | · | · | ·
COc1cccc(NC(=O)CS(=O)(=O)c2cccc3nsnc23)c1 | 0.2 | -11.3 | 53.5 | -21.4 | -5.7 | · | ·
COc1ccc(NC(=O)C2CCCCN2S(=O)(=O)c2ccc(F)cc2)cc1 (stereo not drawn) | -0.5 | 1.2 | 87.2* | -17.1 | -11.4 | 42.1 | 10.1
Cn1c(C(=O)NCC2CCCO2)cc2c(=O)n3ccccc3nc21 (stereo not drawn) | 10.7 | 5.0 | 23.0 | -12.9 | 3.1 | · | ·
CC(=O)NC1C(c2nc3ccccc3s2)=C(c2ccccc2)C(=O)N1c1ccc(C)cc1 (stereo not drawn) | 10.5 | 4.0 | 15.6 | -31.7 | -6.1 | · | ·
O=C1/C(=N\S(=O)(=O)c2cccs2)C([n+]2ccccc2)=C([O-])c2ccccc21 | 1.9 | -29.9 | 94.1* | -8.3 | -8.0 | 77.5* | 118.7*
Cc1cccn2c(=O)c3cc(C(=O)NCc4ccco4)c(=N)n(C(C)C)c3nc12 | 0.0 | -8.2 | 38.0 | -29.7 | -25.9 | · | ·
CCN1C(=O)c2cccc3c(S(=O)(=O)NCc4cccnc4)ccc1c23 | 3.0 | -5.6 | 77.2* | -7.4 | -1.6 | 29.5 | 14.5
Cc1nc(-c2ccc(C(=O)Nc3cccc(Br)c3)cc2)cs1 | 15.3 | 23.8 | 88.5* | 10.8 | -3.4 | 53.8 | 3.9
O=C(c1ccc(F)cc1)N1CCN(C(=O)c2ccc([N+](=O)[O-])cc2)CC1 | 9.2 | 12.2 | 85.8* | -23.3 | -6.0 | 44.3 | 34.5*
COc1ccc(N(CC(=O)Nc2ccc3c(c2)OCO3)S(=O)(=O)c2ccccc2)cc1OC | 4.5 | 0.0 | 5.5 | -22.7 | -27.5 | · | ·
Oc1ccc2ccccc2c1N=Nc1ccccn1 | 8.7 | 10.2 | 86.2* | 28.6 | 12.3 | 46.6 | 29.2*

Source: PubChem (The Scripps Research Institute Molecular Screening Center)
